Screens as filed in PubChem.
H69AR growth 86K – blocks growth of human H69AR lung tumor cells; H69AR lung tumor viability, ATP luminescence, 72 h; hits give low values; viability, % at 10 µM; actives 6% (n = 85,000);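 active = viability at or below 40%; inactive = viability above 40%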;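 also: multidrug resistant small cell line overexpressing MRP-1 efflux transporter; 100% = mean luminescence of untreated control wells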
HUVEC prolif 384 – blocks proliferation of human endothelial cells; viability, % at 10 µM (by protocol); HUVEC proliferation, CellTiter-Glo luminescence, 72 h; hits give low values; AID 648; actives 1.1% (n = 86,000);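 active = viability at or below 30%; inactive = viability above 30%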;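 also: 100% = median luminescence of DMSO-only cell control wells on each plate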
Fibroblast inh – blocks proliferation of human lung fibroblasts; LL 47 human lung fibroblast viability, ATP luminescence; hits give low values; viability, % at 10 µM; actives 1.1% (n = 85,000); AID 719;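 active = viability at or below 50% in the single dose screen; inactive = viability above 50%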;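 also: compound exposure lasted 72 h before the ATP readout; 100% = median luminescence of untreated cell-only wells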
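test system = LL 47 human lung fibroblasts | amount = 1,150 fibroblasts seeded per well | medium = 15% FBS in IMEM | times = overnight cell rest, 72 h compound treatment at 37 °C | measured by = CellTiter-Glo luminescence measuring cellular ATP | read-out = viability percentage against median untreated-cell control | benchmarks = cell-only wells, no compound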
HCT116 PTEN-null – PTEN-deleted cell growth suppression. HCT116 PTEN-null viability, CellTiter-Glo, 60 h; hits give low values. viability, % at 10 µM. actives 1.2% (n = 140,000);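 active = viability at or below a set limit, 4 SD under the median of all tested compounds, cut at about 3.7% in these data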;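 also: PTEN knockout HCT116 line with beta catenin targeted HCT116 as companion control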
HCT116 bCat-KO – beta-catenin-lacking colon tumor cell growth suppression; HCT116 beta-catenin knockout viability, CellTiter-Glo, 60 h; hits give low values; viability, % at 10 µM; actives 1.5% (n = 140,000); AID 818;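 active = viability at or under a set limit, the compound median less 4 SD, cut at about 6% in these data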;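 also: 0% = Hyamine 1622 control at 20 µM and 100% = untreated cell control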
* = called active by the depositor; nt = not tested or not shown. The sample as a whole holds a higher share of hits than the screen did.

SMILES	H69AR growth 86K	HUVEC prolif 384	Fibroblast inh	HCT116 PTEN-null	HCT116 bCat-KO
Cn1c(C(=O)OC(C(=O)NC2CCCCC2)c2ccncc2)cc2sccc21 (stereo not drawn)	23.1*	89.9	84.7	85.3	91.5
O=C(Nc1ccc(Oc2ccccc2)cc1)C1CCCN(c2ncccn2)C1 (stereo not drawn)	39.6*	85.1	92.2	91.6	98.6
O=c1[nH]c2cc3c(cc2cc1C(c1nnnn1Cc1ccccc1)N1CCCCCC1)OCCO3 (stereo not drawn)	2.1*	68.7	29.8*	99.0	93.2
COC(=O)c1cc(=O)n(Cc2ccc3c(c2)OCO3)c(=Nc2ccccc2)s1	12.2*	53.8	89.0	14.8	20.8
Cc1c(C(=O)Nc2nccs2)sc2nc(-c3cccs3)cc(C(F)(F)F)c12	36.0*	44.5	67.9	2.2*	1.8*
O=C(c1cccc(F)c1)N1CCN(c2cccc(Cl)c2)CC1	18.3*	65.0	71.8	24.5	22.9
O=C(NNS(=O)(=O)c1ccccc1[N+](=O)[O-])c1cccc([N+](=O)[O-])c1	nt	nt	nt	95.2	86.1
Cc1nonc1NC(=O)CSc1nc2cc(Cl)ccc2c2c1CCCC2	60.2	60.7	101.0	77.1	89.4
CCOC(=O)c1ccc(Nc2ncnc3ccc(C)cc23)cc1	84.5	60.7	115.3	89.3	90.0
Cc1ccc2[nH]c3c(c2c1)CCC3=O	95.6	32.0	106.2	93.4	107.9
COc1ccc(-n2nc(C(=O)Nc3nc4ccc(OC)cc4s3)c3ccccc3c2=O)cc1	nt	nt	nt	20.1	25.6
Cc1ccc(S(=O)(=O)N(Cc2cc3cc4c(cc3[nH]c2=O)OCCO4)CC2CCCO2)cc1 (stereo not drawn)	65.4	66.3	98.6	85.5	78.8
CC(NS(=O)(=O)c1ccc(OCC(=O)Nc2cccc([N+](=O)[O-])c2)cc1)c1ccccc1 (stereo not drawn)	nt	nt	nt	24.1	36.0
COc1ccccc1OCC(O)Cn1c(=N)n(Cc2ccccc2)c2ccccc21 (stereo not drawn)	51.2	36.5	59.7	8.2	5.2*
O=C1CC(Sc2nnc(-c3ccccc3)o2)C(=O)N1c1ccccc1 (stereo not drawn)	1.8*	106.4	90.3	115.8	96.5
O=C(COC(=O)C12CC3CC(CC(C3)C1)C2)Nc1ccccc1F	nt	nt	nt	85.1	81.5
COc1ccccc1N1CCN(C(=O)c2ccc(Br)s2)CC1	56.2	3.9*	96.1	85.2	82.6
Cc1ccccc1N1C(S)=C(C#N)C(=O)NC12CCCCC2	nt	nt	nt	85.5	84.2
COc1cc2c(cc1NS(=O)(=O)N1CCCCC1)oc1ccccc12	77.2	72.1	103.2	70.6	73.7
CCCSc1nc2c(cnn2-c2ccccc2)c(=O)[nH]1	106.0	73.1	92.8	102.8	106.9
O=C(c1ccco1)N1CCN(c2ncnc3scc(-c4ccc(F)cc4)c23)CC1	23.8*	87.3	69.4	75.5	84.3
Cc1cccc(NC(=O)c2ccc([N+](=O)[O-])o2)n1	nt	nt	nt	2.5*	3.3*
COc1cc2c(C(=O)N3CCN(c4cccc(Cl)c4)CC3)cn(C)c(=O)c2cc1OC	nt	nt	nt	35.3	34.4
C=CCSC1=C(C#N)C(c2cccc(OC)c2)CC(=O)N1 (stereo not drawn)	89.3	90.2	103.0	109.4	89.9
COc1ccc(C(=O)C(CN2CCOCC2)c2ccccc2)cc1 (stereo not drawn)	0.5*	71.4	11.0*	1.6*	3.4*
SMILES	H69AR growth 86K	HUVEC prolif 384	Fibroblast inh	HCT116 PTEN-null	HCT116 bCat-KO
Cc1cccc2sc(NNC(=O)c3ccc(S(=O)(=O)N4CC(C)CC(C)C4)cc3)nc12 (stereo not drawn)	nt	nt	nt	1.9*	2.2*
Cc1cccc(NC(=O)CSc2nc3[nH]ncc3c(=O)n2-c2ccccc2)c1	nt	nt	nt	79.6	86.0
Cc1ccc(-c2nnn(CC(=O)N(c3ccc(F)cc3)C(C(=O)NC(C)(C)C)c3ccco3)n2)o1 (stereo not drawn)	31.9*	77.3	99.8	78.9	84.3
O=C(c1c(Cl)nc2sccn12)N1CCN(c2cccc(Cl)c2)CC1	19.3*	54.2	59.5	14.5	13.6
CCOC(=O)c1ccccc1OCc1cc(/C=N/n2cnnc2)ccc1OC	35.4*	85.6	93.9	72.9	71.2
CCN(CC)CC(=O)Nc1ccc2c(c1)Nc1ccccc1CC2	4.0*	34.5	76.9	30.6	30.9
Cn1c(C(=O)OC(C(=O)NC2CCCC2)c2ccncc2)cc2sccc21 (stereo not drawn)	78.9	96.3	97.0	88.3	95.7
CN(C)c1ccc(/C=C/c2cc[n+](C)cc2)cc1	43.0	95.8	101.3	14.4	8.5
COc1ccc(C(=O)O/N=C(\N)Cc2ccc(Cl)cc2)cc1OC	nt	nt	nt	2.4*	0.9*
O=C1[C@@H]2Cc3c([nH]c4ccccc34)[C@@H](c3ccccc3)N2C(=O)[C@@H]2Cc3c([nH]c4ccccc34)[C@@H](c3ccccc3)N12	nt	nt	nt	1.5*	1.4*
COc1ccc(OCCn2c(=N)n(CCO)c3ccccc32)cc1	80.5	107.5	97.2	83.9	75.3
N#CC(C#N)=c1ccc2c(c1)N1C3=C(CCCC3)CC3CCCCC31N=2 (stereo not drawn)	17.7*	68.4	62.2	40.7	29.9
CCCCOc1ccc(C(=O)NCC2(c3ccc(OC)cc3)CCOCC2)cc1	nt	nt	nt	88.8	86.5
Cc1ccc(/C=N/NC(=O)c2cc(C3CC3)nc3ccccc23)o1	nt	nt	nt	37.0	36.7
CC(=O)N1c2ccccc2N(Cc2ccc(C)cc2C)C(=O)C1(C)C	23.4*	50.0	45.7*	12.4	12.3
CC(=O)Oc1c(C)cc(O)c2ccccc12	0.5*	104.8	103.6	36.9	34.9
Cc1ccc(-c2[nH]ncc2/C=N/n2c(COc3ccccc3)nc3ccccc3c2=O)cc1	nt	nt	nt	1.9*	1.6*
O=C(NC(=S)NCc1ccccc1)C1CCCCC1	nt	nt	nt	101.0	111.3
COc1ccc(C2C(C(=O)O)CCC(=O)N2c2ccc(OC)cc2)cc1 (stereo not drawn)	96.3	95.7	93.3	107.3	94.8
Cn1c(SCC(=O)Nc2ccc(N3CCOCC3)cc2)nnc1-c1ccccc1	85.8	14.8*	104.9	118.8	106.6
CCCOc1ccc(C(=O)C(CN2CCCC2)c2ccccc2)cc1 (stereo not drawn)	nt	nt	nt	0.9*	1.3*
O=C(c1ccco1)N1CCN(c2ncnc3c2[nH]c2ccccc23)CC1	44.6	84.4	92.5	62.0	61.4
CCOc1cc(/C=N/N=C(\N)c2nonc2N)cc(Br)c1OCc1cccc2ccccc12	13.3*	7.5*	40.8*	10.2	22.7
COC(=O)c1ccccc1NC(=O)CSc1nc(-c2ccco2)cc(C(F)(F)F)n1	24.0*	61.0	62.3	13.1	16.5
O=c1c2c3nc4ccccc4nc3n(-c3ccc4c(c3)OCCO4)c2ncn1CC1CCCO1 (stereo not drawn)	90.2	101.8	109.0	nt	nt
SMILES	H69AR growth 86K	HUVEC prolif 384	Fibroblast inh	HCT116 PTEN-null	HCT116 bCat-KO
O=C(CSc1nnc(Nc2ccccc2F)s1)Nc1cccc(S(=O)(=O)N2CCCCC2)c1	nt	nt	nt	60.3	63.7
CC(=O)/C=C/c1ccc2ccccc2n1	0.8*	29.7*	7.4*	1.2*	1.5*
CCn1c(SCC(=O)N/N=C/c2ccc(OC)c(OC)c2)nc2ccccc21	nt	nt	nt	99.4	96.5
O=C1OC(c2ccco2)=N/C1=C\c1ccc(-c2cccc(C(F)(F)F)c2)o1	nt	nt	nt	89.3	93.1
COc1ccc(-c2cnn3c4c(c(C)nc23)CCN4C(C)C)cc1OC	nt	nt	nt	99.1	99.3
Cc1cc(C)c(S(=O)(=O)Nc2cccc3nsnc23)c(C)c1	2.5*	92.5	97.9	67.9	75.5
Cc1ccc(C23CC4CC(CC(NC(=O)N5CCN(C)CC5)(C4)C2)C3)cc1	83.2	71.7	84.6	1.6*	1.5*
